Measurements from ChEMBL document CHEMBL6115033, “Discovery of a Pyrazolopyridinone-Based MYC Inhibitor That Selectively Engages Intracellular c-MYC and Disrupts MYC-MAX Heterodimerization” (J Med Chem, 2025).
Activity calls are given as the source filed them. The rule behind the calls is not given here.

Legend:
[1] = Antiproliferative activity against human P493-6 cells expressing MYC assessed as inhibition of cell proliferation incubated for 96 hrs by cell titer glo assay; type: functional, cell-based; conditions: P493-6, 96 h
Outline: (§1)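 P493-6 cells (3000/well, RPMI) were seeded overnight at 37 °C, then given compounds at final 0.14–100 µM for 96 h. MYC-off cells were pretreated with 0.1 µg/mL tetracycline for 72 h. Read-out was CellTiter-Glo luminescence after equilibration to room temperature. IC50 was determined in high-MYC and MYC-off cells.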

[2] = Selectivity index, ratio of IC50 for antiproliferative activity against tetracycline-treated human P493-6 cells expressing MYC assessed as inhibition of cell proliferation to IC50 for antiproliferative activity against human P493-6 cells expressing MYC assessed as inhibition of cell proliferation; type: functional
Outline: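 MYC-off P493-6 cells obtained by 72 h pretreatment with 0.1 µg/mL tetracycline and compared with untreated MYC-high cells. Cells seeded at 3000 per 100 uL, held overnight at 37 °C, then treated at 0.14–100 uM final for 96 h. Viability read by CellTiter-Glo luminescence. IC50 values determined in both states and compared as a selectivity index.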

MDA-MB-231 = assay: Antiproliferative activity against human MDA-MB-231 cells assessed as cell viability incubated for 96 hrs by MTT assay; type: functional, cell-based; conditions: MDA-MB-231, 96 h
Outline: (§2)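 Adherent cells (2000/well) attached overnight, then exposed to compounds at 0.14–100 µM for 96 h in DMEM with 10% FBS. MTT at 0.5 mg/mL for 4 h in the dark, formazan dissolved in DMSO, absorbance at 570 nm. Compounds were freshly prepared in DMSO, with DMSO below 1%.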

[3] = Antiproliferative activity against tetracycline-treated human P493-6 cells expressing MYC assessed as inhibition of cell proliferation incubated for 96 hrs by cell titer glo assay; type: functional, cell-based; conditions: P493-6, 96 h; outline: as §1
MCF7 = assay: Antiproliferative activity against human MCF7 cells assessed as cell viability incubated for 96 hrs by MTT assay; type: functional, cell-based; conditions: MCF7, 96 h; outline: as §2
MDA-MB-468 = assay: Antiproliferative activity against human MDA-MB-468 cells assessed as cell viability incubated for 96 hrs by MTT assay; type: functional, cell-based; conditions: MDA-MB-468, 96 h; outline: as §2
[4] = Induction of apoptosis in human P493-6 cells assessed as early apoptotic cells at 25 uM incubated for 24 hrs by Annexin V/PI staining based flow cytometry analysis (reference value: 2.52 %); type: functional
[5] = Induction of apoptosis in human P493-6 cells assessed as necrotic cells at 25 uM incubated for 24 hrs by Annexin V/PI staining based flow cytometry analysis (reference value: 0.11 %); type: functional
[6] = Induction of apoptosis in human P493-6 cells assessed as viable cells at 25 uM incubated for 24 hrs by Annexin V/PI staining based flow cytometry analysis (reference value: 90.8%); type: functional; conditions: read-out: Activity
[7] = Induction of apoptosis in human P493-6 cells assessed as late apoptotic cells at 25 uM incubated for 24 hrs by Annexin V/PI staining based flow cytometry analysis (reference value: 6.52 %); type: functional
P493-6 [8] = assay: Antiproliferative activity against tetracycline-treated human P493-6 cells expressing MYC assessed as inhibition of cell proliferation at 25 uM incubated for 96 hrs by cell titer glo assay; type: functional, cell-based
Outline: (§3)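 P493-6 cells, either untreated (high MYC) or MYC-off after 0.1 µg/mL tetracycline for 72 h, were exposed to 25 µM for 96 h. Read-out was % survival by CellTiter-Glo luminescence. Mean ± SD, n = 6, unpaired t-test.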

[9] = target: T1, c-Myc/c-Max (Homo sapiens) (UniProt P01106+P61244); assay: Disruption of MYC-MAX interaction in human MDA-MB-468 cells assessed as reduction in myc level at 25 uM; type: cell-based
T1 sequence (P01106 whole entry): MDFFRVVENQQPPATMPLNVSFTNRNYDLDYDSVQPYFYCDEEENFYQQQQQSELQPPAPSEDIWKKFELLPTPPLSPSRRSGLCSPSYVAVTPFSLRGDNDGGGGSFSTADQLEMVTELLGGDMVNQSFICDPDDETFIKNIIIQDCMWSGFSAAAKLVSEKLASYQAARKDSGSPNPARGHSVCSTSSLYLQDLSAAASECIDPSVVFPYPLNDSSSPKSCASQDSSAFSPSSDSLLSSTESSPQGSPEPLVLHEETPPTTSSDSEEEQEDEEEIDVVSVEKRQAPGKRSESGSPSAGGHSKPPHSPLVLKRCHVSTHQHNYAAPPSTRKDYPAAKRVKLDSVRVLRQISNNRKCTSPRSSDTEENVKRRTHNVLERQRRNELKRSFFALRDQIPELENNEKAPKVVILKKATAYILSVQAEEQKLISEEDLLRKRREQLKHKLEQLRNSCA
T1 sequence (P61244 2-160 partner limits assumed): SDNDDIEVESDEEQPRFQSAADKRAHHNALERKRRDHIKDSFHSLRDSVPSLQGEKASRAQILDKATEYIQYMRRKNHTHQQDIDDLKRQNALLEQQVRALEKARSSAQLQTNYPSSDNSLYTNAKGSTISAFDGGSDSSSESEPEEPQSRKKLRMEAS

P493-6 [10] = assay: Antiproliferative activity against human P493-6 cells expressing MYC assessed as inhibition of cell proliferation at 25 uM incubated for 96 hrs by cell titer glo assay; type: functional, cell-based; outline: as §3
[11] = target: T1, c-Myc/c-Max (Homo sapiens); assay: Disruption of MYC-MAX interaction in human P493-6 cells assessed as reduction in myc level at 25 uM; type: cell-based

| Compound | IC50 [1] [µM] | Ratio IC50 [2] | IC50 (MDA-MB-231) [µM] | IC50 [3] [µM] | IC50 (MCF7) [µM] | IC50 (MDA-MB-468) [µM] | Activity [4] [%] | Activity [5] [%] | viability at 25 µM [6] [%] | Activity [7] [%] | Activity (P493-6 [8]) | Activity [9] | Activity (P493-6 [10]) | Activity [11] |
| --- | --- | --- | --- | --- | --- | --- | --- | --- | --- | --- | --- | --- | --- | --- |
| COc1ccc(-c2nn(-c3ccccc3)c3[nH]c(=O)c(C#N)cc23)cc1 | 20.9 | >4 | 38 | > 100 | 16.6 | 33.1 | – | – | – | – | – | – | – | – |
| CCc1ccc(/C=C2/SC(=S)NC2=O)cc1 | 35.1 | 1.7 | 44.7 | 59.5 | – | 39.8 | 2.54 | 0.062 | 89.3 | 8.06 | – | – | – | – |
| Cc1ccc(-c2nn(-c3ccccc3)c3[nH]c(=O)c(C#N)cc23)cc1 | 21.1 | 2.4 | 34.7 | 51.3 | 20.4 | 32.4 | – | – | – | – | – | – | – | – |
| COc1ccc(-n2nc(-c3ccc(C)cc3)c3cc(C#N)c(=O)[nH]c32)cc1 | 51.2 | 1.5 | 9.8 | 75.9 | 9.3 | 7.9 | – | – | – | – | – | – | – | – |
| N#Cc1cc2c(-c3ccc(F)cc3)nn(-c3ccc(F)cc3)c2[nH]c1=O | > 100 | – | > 100 | > 100 | 9.3 | 79.4 | – | – | – | – | – | – | – | – |
| Cc1ccc(-c2nn(-c3ccc(Cl)cc3)c3[nH]c(=O)c(C#N)cc23)cc1 | – | – | 58.9 | – | > 100 | 71.6 | – | – | – | – | – | – | – | – |
| N#Cc1cc2c(-c3ccc(Br)cc3)nn(-c3ccccc3)c2[nH]c1=O | 15.6 | 2.3 | 5.5 | 35.9 | 12.2 | 13.2 | – | – | – | – | Active | Active | Active | Active |
